Laboratory results as given in PubChem BioAssay.
Calls of active or inactive are those of the source.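 Rule for the calls, unless noted: active = viability at or below 30% in both replicate assays; inconclusive = viability at or below 30% in just one of the two assays; inactive = the rest.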

Legend:
[1] = Her2 expression decrease, cell viability multiplex – SKBR3 breast tumor cells, AlphaScreen, ATP viability, primary screen (AID 461;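 active = Her2 level under about 52% in both replicate screens, with viability over 70% of control, limit read from the data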;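 for Her2 level: lower value means less Her2 protein in the cells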;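 for viability: percent of carrier control wells set as 100% viability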); settings: SKBR3 Her2 protein level, 18-24 h, measured here: SKBR3 viability, ATP luminescence, at 10 µM
[2] = target: Receptor tyrosine-protein kinase erbB-2 (Homo sapiens) (UniProt P04626); test: as above; settings: 18-24 h, at 10 µM, stronger effect = lower value
[3] = reduced viability of SK-BR-3 breast cancer cells – cell-based, 24 h, human, pilot screen (AID 572;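 active = viability at or below 10% of carrier control in both of two separate runs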;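 note: compound exposure lasted between 18 and 24 h rather than exactly 24 h; 100% = carrier-treated control wells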); settings: SK-BR-3 viability, CellTiter-Glo luminescence, at 10 µM, stronger effect = lower value
[4] = HUVEC growth inhibition – cell-based, human, primary screen (AID 575); settings: HUVEC proliferation, CellTiter-Glo luminescence, 72 h; at 10 µM; stronger effect = lower value;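 note: 100% = median of untreated cell wells with 0.1% DMSO on each plate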
Procedure, shortened: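 Test system: primary human umbilical vein endothelial cells; medium: endothelial basal medium with 2% FBS plus growth supplements; dosing: 10 µM compound only; times: 72 h treatment at 37 °C; signal: CTG luminescence; read-out: % viability relative to median vehicle-well signal on each plate; control set: vehicle and MePR control wells; plate: 384-well, collagen-coated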

[5] = H69AR cell proliferation blockers – human, duplicate replicates, primary screen (AID 580;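 active = viability at or under a set limit in both replicates, limit being median viability minus 3 SD, cut at about 48% in these data, passing the limit was not always enough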;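 note: 100% = mean luminescence of untreated wells and 0% = no signal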); settings: H69AR lung tumor cells viability, ATP luminescence, 72 h; at 10 µM; stronger effect = lower value
[6] = MRP1 drug-resistance reversers in H69AR cells – cell-based, doxorubicin co-treatment, pilot screen (AID 601;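 active = viability loss from added drug above about 55%, and viability with drug at most 40%, in both replicates, limit read from the data, passing the limit was not always enough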); settings: CellTiter-Glo, 72 h, at 10 µM; for differential viability (reversal): stronger effect = higher value
[7] = yeast transport mutant growth inhibition pilot in 384-well plates, post-Golgi transport modulator project (AID 636; in the data active = inhibition above about 31%); settings: absorbance 615 nm, about 18 h, stronger effect = higher value
[8] = growth suppression of yeast trafficking mutant, preliminary HTS, modulators of trafficking downstream of Golgi apparatus project, 1536-format plate, OD 615 nm (AID 637; in the data active = inhibition above about 30%); settings: yeast transport mutant growth, absorbance 615 nm, 18 h; stronger effect = higher value
[9] = H69AR cells + 2 uM doxorubicin, measured here: viability with 2 uM doxorubicin, stronger effect = lower value
[10] = H69AR cells, compound alone cytotoxicity

Sequence of Receptor tyrosine-protein kinase erbB-2 (Homo sapiens) (P04626 whole entry, looked up): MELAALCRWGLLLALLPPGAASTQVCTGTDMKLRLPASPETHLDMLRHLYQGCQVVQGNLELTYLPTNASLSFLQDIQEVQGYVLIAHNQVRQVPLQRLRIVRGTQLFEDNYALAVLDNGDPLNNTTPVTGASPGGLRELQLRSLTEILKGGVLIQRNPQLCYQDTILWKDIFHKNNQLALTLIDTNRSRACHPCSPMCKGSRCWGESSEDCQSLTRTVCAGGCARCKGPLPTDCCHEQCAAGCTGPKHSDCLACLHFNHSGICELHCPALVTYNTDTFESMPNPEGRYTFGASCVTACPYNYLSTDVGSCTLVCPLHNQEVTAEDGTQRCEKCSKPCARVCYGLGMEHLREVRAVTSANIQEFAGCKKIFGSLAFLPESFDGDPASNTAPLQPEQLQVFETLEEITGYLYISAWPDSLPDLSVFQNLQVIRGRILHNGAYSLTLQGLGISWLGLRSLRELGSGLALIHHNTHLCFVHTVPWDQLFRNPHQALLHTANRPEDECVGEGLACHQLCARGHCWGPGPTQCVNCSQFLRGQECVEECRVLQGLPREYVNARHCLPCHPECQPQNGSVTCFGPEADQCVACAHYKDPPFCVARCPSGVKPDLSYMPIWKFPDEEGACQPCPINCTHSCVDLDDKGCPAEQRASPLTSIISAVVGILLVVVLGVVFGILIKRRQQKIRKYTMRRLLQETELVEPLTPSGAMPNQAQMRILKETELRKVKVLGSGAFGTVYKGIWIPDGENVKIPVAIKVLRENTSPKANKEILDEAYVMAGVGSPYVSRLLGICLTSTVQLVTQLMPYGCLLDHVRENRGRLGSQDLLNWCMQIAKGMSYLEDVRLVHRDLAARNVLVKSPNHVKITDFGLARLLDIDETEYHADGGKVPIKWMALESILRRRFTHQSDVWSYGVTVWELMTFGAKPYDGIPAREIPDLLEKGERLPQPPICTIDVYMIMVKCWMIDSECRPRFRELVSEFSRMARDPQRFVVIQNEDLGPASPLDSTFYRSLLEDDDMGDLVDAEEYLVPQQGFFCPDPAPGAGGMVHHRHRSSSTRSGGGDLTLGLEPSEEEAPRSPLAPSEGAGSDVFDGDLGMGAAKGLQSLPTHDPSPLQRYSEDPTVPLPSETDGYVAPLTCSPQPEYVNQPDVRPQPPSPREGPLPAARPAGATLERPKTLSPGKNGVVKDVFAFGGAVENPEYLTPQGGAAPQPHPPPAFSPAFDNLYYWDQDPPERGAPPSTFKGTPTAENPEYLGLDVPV

## CC(NS(=O)(=O)c1ccccc1)C(c1cccs1)N1CCN(C)CC1 (stereo not given)
[1]
  viability: 93.5%
[2]
  Her2 level: 79.5% (inactive)
[3]
  viability: 93.5% (inactive)
[4]
  viability: 81.1% (inactive)
[5]
  viability: 94.5% (inactive)
[6]; H69AR cells + 2 uM doxorubicin
  differential viability (reversal): 15% (inactive)
[6]; [9]
  viability: 79.4%
[6]; [10]
  viability: 94.5%
[7]
  inhibition: -5% (inactive)
[8]
  inhibition: -6.83% (inactive)

## COc1ccc2c(C(=O)CN(C)C3CCCCC3)c[nH]c2c1
[1]
  viability: 115%
[2]
  Her2 level: 72.5% (inactive)
[3]
  viability: 115% (inactive)
[4]
  viability: 92.3% (inactive)
[5]
  viability: 64.7% (inactive)
[6]; H69AR cells + 2 uM doxorubicin
  differential viability (reversal): -10.2% (inactive)
[6]; [9]
  viability: 74.9%
[6]; [10]
  viability: 64.7%
[7]
  inhibition: -0.92% (inactive)
[8]
  inhibition: -0.81% (inactive)

## O=C(CSc1nc(O)c(Cc2ccccc2)c(=O)[nH]1)Nc1ccccc1
[1]
  viability: 103%
[2]
  Her2 level: 97% (inactive)
[3]
  viability: 103% (inactive)
[4]
  viability: 106% (inactive)
[5]
  viability: 86.2% (inactive)
[6]; H69AR cells + 2 uM doxorubicin
  differential viability (reversal): 0.23% (inactive)
[6]; [9]
  viability: 85.9%
[6]; [10]
  viability: 86.2%
[7]
  inhibition: -2.08% (inactive)
[8]
  inhibition: -2.33% (inactive)

## Cn1c(=O)[nH]c2cc3ccccc3cc21
[1]
  viability: 118%
[2]
  Her2 level: 94% (inactive)
[3]
  viability: 118% (inactive)
[4]
  viability: 26.6% (active)
[5]
  viability: 95.6% (inactive)
[6]; H69AR cells + 2 uM doxorubicin
  differential viability (reversal): 16.5% (inactive)
[6]; [9]
  viability: 79.1%
[6]; [10]
  viability: 95.6%
[7]
  inhibition: -6.05% (inactive)
[8]
  inhibition: -0.73% (inactive)

## Cc1nnc(SCc2cnc(-c3ccccc3)o2)[nH]c1=O
[1]
  viability: 94%
[2]
  Her2 level: 86% (inactive)
[3]
  viability: 94% (inactive)
[4]
  viability: 86.7% (inactive)
[5]
  viability: 98% (inactive)
[6]; H69AR cells + 2 uM doxorubicin
  differential viability (reversal): 12.2% (inactive)
[6]; [9]
  viability: 85.8%
[6]; [10]
  viability: 98%
[7]
  inhibition: 2.76% (inactive)
[8]
  inhibition: -0.66% (inactive)

## CC1CN(C(=O)c2cc3cc(Cl)cc(Cl)c3oc2=O)CC(C)O1 (stereo not given)
[1]
  viability: 83.5%
[2]
  Her2 level: 102% (inactive)
[3]
  viability: 83.5% (inactive)
[4]
  viability: 96.8% (inactive)
[5]
  viability: 92.4% (inactive)
[6]; H69AR cells + 2 uM doxorubicin
  differential viability (reversal): 4.73% (inactive)
[6]; [9]
  viability: 87.7%
[6]; [10]
  viability: 92.4%
[7]
  inhibition: -3.47% (inactive)
[8]
  inhibition: 23.8% (inactive)

## CC(C)Cn1c(CN2CCCCC2C)nc2c1c(=O)n(C)c(=O)n2C (stereo not given)
[1]
  viability: 88.5%
[2]
  Her2 level: 91.5% (inactive)
[3]
  viability: 88.5% (inactive)
[4]
  viability: 109% (inactive)
[5]
  viability: 94.2% (inactive)
[6]; H69AR cells + 2 uM doxorubicin
  differential viability (reversal): 16.7% (inactive)
[6]; [9]
  viability: 77.6%
[6]; [10]
  viability: 94.2%
[7]
  inhibition: -5.73% (inactive)
[8]
  inhibition: -3.61% (inactive)

## COc1ccc(Br)cc1CNC(=O)C1CCCN(S(C)(=O)=O)C1 (stereo not given)
[1]
  viability: 78%
[2]
  Her2 level: 104% (inactive)
[3]
  viability: 78% (inactive)
[4]
  viability: 94.7% (inactive)
[5]
  viability: 88.4% (inactive)
[6]; H69AR cells + 2 uM doxorubicin
  differential viability (reversal): 6.26% (inactive)
[6]; [9]
  viability: 82.2%
[6]; [10]
  viability: 88.4%
[7]
  inhibition: 0.9% (inactive)
[8]
  inhibition: 10.2% (inactive)

## Cc1cc(C)c2c(n1)nn1c(N3CCN(c4cccc(Cl)c4)CC3)cc(C)nc21
[1]
  viability: 98.5%
[2]
  Her2 level: 83.5% (inactive)
[3]
  viability: 98.5% (inactive)
[4]
  viability: 61.8% (inactive)
[5]
  viability: 23.1% (active)
[6]; H69AR cells + 2 uM doxorubicin
  differential viability (reversal): 6.38% (inactive)
[6]; [9]
  viability: 16.7%
[6]; [10]
  viability: 23.1%
[7]
  inhibition: -5.68% (inactive)
[8]
  inhibition: 3.65% (inactive)

## O=C(NCCc1ccccn1)c1ccc(COc2ccccc2)o1
[1]
  viability: 80%
[2]
  Her2 level: 100% (inactive)
[3]
  viability: 80% (inactive)
[4]
  viability: 103% (inactive)
[5]
  viability: 102% (inactive)
[6]; H69AR cells + 2 uM doxorubicin
  differential viability (reversal): 6.97% (inactive)
[6]; [9]
  viability: 95.3%
[6]; [10]
  viability: 102%
[7]
  inhibition: -2.99% (inactive)
[8]
  inhibition: 0.33% (inactive)

## CCOC(=O)c1c(NC(=O)c2ccn(CC)n2)sc2c1CCCC2
[1]
  viability: 88%
[2]
  Her2 level: 70% (inactive)
[3]
  viability: 88% (inactive)
[4]
  viability: 75.5% (inactive)
[5]
  viability: 77.2% (inactive)
[6]; H69AR cells + 2 uM doxorubicin
  differential viability (reversal): -15% (inactive)
[6]; [9]
  viability: 92.2%
[6]; [10]
  viability: 77.2%
[7]
  inhibition: -4.74% (inactive)
[8]
  inhibition: 1.67% (inactive)

## COCCSc1ccccc1C(=O)Nc1cc(C)on1
[1]
  viability: 91%
[2]
  Her2 level: 90% (inactive)
[3]
  viability: 91% (inactive)
[4]
  viability: 95.4% (inactive)
[5]
  viability: 94.5% (inactive)
[6]; H69AR cells + 2 uM doxorubicin
  differential viability (reversal): 4.69% (inactive)
[6]; [9]
  viability: 89.8%
[6]; [10]
  viability: 94.5%
[7]
  inhibition: 0.39% (inactive)
[8]
  inhibition: -2.74% (inactive)

## COc1ccc(C(CNC(=O)c2cc(C)oc2C)N2CCOCC2)cc1 (stereo not given)
[1]
  viability: 126%
[2]
  Her2 level: 96.5% (inactive)
[3]
  viability: 126% (inactive)
[4]
  viability: 91.6% (inactive)
[5]
  viability: 101% (inactive)
[6]; H69AR cells + 2 uM doxorubicin
  differential viability (reversal): -9.67% (inactive)
[6]; [9]
  viability: 110%
[6]; [10]
  viability: 101%
[7]
  inhibition: -3.64% (inactive)
[8]
  inhibition: -0.32% (inactive)

## CCOc1ccc(C2CC(=O)NC3=C2C(=O)CCC3)cc1Cl (stereo not given)
[1]
  viability: 108%
[2]
  Her2 level: 97.5% (inactive)
[3]
  viability: 108% (inactive)
[4]
  viability: 88.4% (inactive)
[5]
  viability: 99.4% (inactive)
[6]; H69AR cells + 2 uM doxorubicin
  differential viability (reversal): 14.2% (inactive)
[6]; [9]
  viability: 85.2%
[6]; [10]
  viability: 99.4%
[7]
  inhibition: -4.21% (inactive)
[8]
  inhibition: 0% (inactive)

## COc1cccc(NC(=O)CSc2nnc(-c3cccs3)n2C)c1
[1]
  viability: 98%
[2]
  Her2 level: 78.5% (inactive)
[3]
  viability: 98% (inactive)
[4]
  viability: 116% (inactive)
[5]
  viability: 97.5% (inactive)
[6]; H69AR cells + 2 uM doxorubicin
  differential viability (reversal): 12.2% (inactive)
[6]; [9]
  viability: 85.3%
[6]; [10]
  viability: 97.5%
[7]
  inhibition: -6.08% (inactive)
[8]
  inhibition: -1.67% (inactive)

## CCOC(=O)C1CCCN(C/C(O)=C(\C#N)c2nc(-c3ccc(Cl)cc3)cs2)C1 (stereo not given)
[1]
  viability: 78.5%
[2]
  Her2 level: 101% (inactive)
[3]
  viability: 78.5% (inactive)
[4]
  viability: 71.8% (inactive)
[5]
  viability: 84.1% (inactive)
[6]; H69AR cells + 2 uM doxorubicin
  differential viability (reversal): -7.97% (inactive)
[6]; [9]
  viability: 92.1%
[6]; [10]
  viability: 84.1%
[7]
  inhibition: -6.16% (inactive)
[8]
  inhibition: -3.17% (inactive)
